{
  "source": "ChEMBL document CHEMBL1649117",
  "about": "“GRL-02031, a novel nonpeptidic protease inhibitor (PI) containing a stereochemically defined fused cyclopentanyltetrahydrofuran potent against multi-PI-resistant human immunodeficiency virus type 1 in vitro” (Antimicrob Agents Chemother, 2009)",
  "key": {"[1]": {"system": "Human immunodeficiency virus 1", "experiment": "Antiviral activity against HIV1 NL4-3 harboring L90M mutation in protease encoding region infected in human […] cells assessed as inhibition of p24 Gag protein production by ELISA", "format": "functional, organism-based", "conditions": "Human immunodeficiency virus 1, NL4-3", "in_short": "(§1)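 Protease PCR fragments (ApaI/SmaI) were cloned into pHIV-1NLSma, and virions were harvested from transfected 293T cells over 48 h. MT-4 target cells (10^5/ml) were infected with 100 TCID50s, with or without drug, at 37°C. Day-7 supernatant p24 Gag was read by chemiluminescent enzyme immunoassay.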"}, "[2]": {"system": "Human immunodeficiency virus 1", "experiment": "Antiviral activity against HIV1 NL4-3 harboring M46I mutation in protease encoding region infected in human […] cells assessed as inhibition of p24 Gag protein production by ELISA", "format": "functional, organism-based", "conditions": "Human immunodeficiency virus 1, NL4-3", "in_short": "as §1"}, "[3]": {"system": "Human immunodeficiency virus 2", "experiment": "Antiviral activity against HIV2 ROD infected in human MT2 cells after 7 days by MTT assay", "format": "functional, organism-based", "conditions": "Human immunodeficiency virus 2, ISOLATE ROD, MT2, 168 h"}, "[4]": {"system": "Human immunodeficiency virus 1", "experiment": "Ratio of EC50 for amprenavir to compound against HIV1 NL4-3 harboring I47V mutation in protease encoding region infected in human […] cells", "format": "functional"}, "[5]": {"system": "Human immunodeficiency virus 1", "experiment": "Antiviral activity against HIV1 NL4-3 harboring D30N mutation in protease encoding region infected in human […] cells assessed as inhibition of p24 Gag protein production by ELISA", "format": "functional, organism-based", "conditions": "Human immunodeficiency virus 1, NL4-3", "in_short": "as §1"}, "[6]": {"system": "Human immunodeficiency virus 1", "experiment": "Antiviral activity against HIV1 NL4-3 harboring M46I/I47V mutation in protease encoding region infected in human […] cells assessed as inhibition of p24 Gag protein production by ELISA", "format": "functional, organism-based", "conditions": "Human immunodeficiency virus 1, NL4-3", "in_short": "as §1"}, "[7]": {"system": "Human immunodeficiency virus 1", "experiment": "Ratio of EC50 for ritonavir to compound against HIV1 NL4-3 harboring I85V mutation in protease encoding region infected in human […] cells", "format": "functional"}, "[8]": {"system": "Human immunodeficiency virus 1", "experiment": "Antiviral activity against HIV1 NL4-3 harboring I84V/I85V mutation in protease encoding region infected in human […] cells assessed as inhibition of p24 Gag protein production by ELISA", "format": "functional, organism-based", "conditions": "Human immunodeficiency virus 1, NL4-3", "in_short": "as §1"}, "[9]": {"system": "Human immunodeficiency virus 1", "experiment": "Ratio of EC50 for HIV1 NL4-3 harboring I84V mutation in protease encoding region infected in human […] cells to EC50 for HIV1 NL4-3 infected in human MT4 cells", "format": "functional"}, "[10]": {"system": "Human immunodeficiency virus 1", "experiment": "Ratio of EC50 for HIV1 NL4-3 harboring I85V mutation in protease encoding region infected in human […] cells to EC50 for HIV1 NL4-3 infected in human MT4 cells", "format": "functional"}, "[11]": {"system": "Human immunodeficiency virus 1", "experiment": "Antiviral activity against HIV1 subtype A 92UG037 infected in human PHA-PBM cells after 7 days by MTT assay", "format": "functional, organism-based", "conditions": "Human immunodeficiency virus 1, subtype A 92UG037, PBMC, 168 h"}, "[12]": {"system": "Human immunodeficiency virus 1", "experiment": "Ratio of EC50 for HIV1 NL4-3 harboring L33F mutation in protease encoding region infected in human […] cells to EC50 for HIV1 NL4-3 infected in human MT4 cells", "format": "functional"}, "[13]": {"system": "Human immunodeficiency virus 1", "experiment": "Antiviral activity against HIV1 NL4-3 harboring I50V mutation in protease encoding region infected in human […] cells assessed as inhibition of p24 Gag protein production by ELISA", "format": "functional, organism-based", "conditions": "Human immunodeficiency virus 1, NL4-3", "in_short": "as §1"}, "[14]": {"system": "Human immunodeficiency virus 1", "experiment": "Ratio of EC50 for amprenavir to compound against HIV1 NL4-3 harboring Q58E mutation in protease encoding region infected in human […] cells", "format": "functional"}, "[15]": {"system": "Human immunodeficiency virus 1", "experiment": "Ratio of EC50 for HIV1 NL4-3 harboring I50V mutation in protease encoding region infected in human […] cells to EC50 for HIV1 NL4-3 infected in human MT4 cells", "format": "functional"}, "[16]": {"system": "Human immunodeficiency virus 1", "experiment": "Ratio of EC50 for HIV1 NL4-3 harboring G48V mutation in protease encoding region infected in human […] cells to EC50 for HIV1 NL4-3 infected in human MT4 cells", "format": "functional"}, "[17]": {"system": "Human immunodeficiency virus 1", "experiment": "Antiviral activity against HIV1 Ba-L infected in human PHA-PBM cells after 7 days by MTT assay", "format": "functional, organism-based", "conditions": "Human immunodeficiency virus 1, Ba-L, PBMC, 168 h"}, "[18]": {"system": "Human immunodeficiency virus 1", "experiment": "Ratio of EC50 for HIV1 NL4-3 harboring M46I/I47V mutation in protease encoding region infected in human […] cells to EC50 for HIV1 NL4-3 infected in human MT4 cells", "format": "functional"}, "[19]": {"system": "Human immunodeficiency virus 1", "experiment": "Antiviral activity against HIV1 NL4-3 harboring Q58E mutation in protease encoding region infected in human […] cells assessed as inhibition of p24 Gag protein production by ELISA", "format": "functional, organism-based", "conditions": "Human immunodeficiency virus 1, NL4-3", "in_short": "as §1"}, "[20]": {"system": "Human immunodeficiency virus 1", "experiment": "Ratio of EC50 for HIV1 NL4-3 harboring I47V mutation in protease encoding region infected in human […] cells to EC50 for HIV1 NL4-3 infected in human MT4 cells", "format": "functional"}, "[21]": {"system": "Human immunodeficiency virus 1", "experiment": "Antiviral activity against HIV1 NL4-3 harboring V82I mutation in protease encoding region infected in human […] cells assessed as inhibition of p24 Gag protein production by ELISA", "format": "functional, organism-based", "conditions": "Human immunodeficiency virus 1, NL4-3", "in_short": "as §1"}, "[22]": {"system": "Human immunodeficiency virus 1", "experiment": "Antiviral activity against HIV1 NL4-3 harboring L10F/I47V/V82I/I85V mutation in protease encoding region infected in human […] cells assessed as inhibition of p24 Gag protein production by ELISA", "format": "functional, organism-based", "conditions": "Human immunodeficiency virus 1, NL4-3", "in_short": "as §1"}, "[23]": {"system": "Human immunodeficiency virus 1", "experiment": "Ratio of EC50 for HIV1 NL4-3 harboring V82I/I85V mutation in protease encoding region infected in human […] cells to EC50 for HIV1 NL4-3 infected in human MT4 cells", "format": "functional"}, "[24]": {"system": "Human immunodeficiency virus 1", "experiment": "Antiviral activity against HIV1 NL4-3 harboring I84V mutation in protease encoding region infected in human […] cells assessed as inhibition of p24 Gag protein production by ELISA", "format": "functional, organism-based", "conditions": "Human immunodeficiency virus 1, NL4-3", "in_short": "as §1"}, "[25]": {"system": "Human immunodeficiency virus 1", "experiment": "Ratio of EC50 for HIV1 NL4-3 harboring L10F/I47V/V82I/I85V mutation in protease encoding region infected in human […] cells to EC50 for HIV1 NL4-3 infected in human MT4 cells", "format": "functional"}, "[26]": {"system": "Human immunodeficiency virus 1", "experiment": "Antiviral activity against HIV1 NL4-3 harboring I47V mutation in protease encoding region infected in human […] cells assessed as inhibition of p24 Gag protein production by ELISA", "format": "functional, organism-based", "conditions": "Human immunodeficiency virus 1, NL4-3", "in_short": "as §1"}, "[27]": {"system": "Human immunodeficiency virus 1", "experiment": "Ratio of EC50 for amprenavir to compound against HIV1 NL4-3 harboring M46I/I47V mutation in protease encoding region infected in human […] cells", "format": "functional"}, "[28]": {"system": "Human immunodeficiency virus 1", "experiment": "Antiviral activity against HIV1 JRFL infected in human PHA-PBM cells after 7 days by MTT assay", "format": "functional, organism-based", "conditions": "Human immunodeficiency virus 1, JRFL, PBMC, 168 h"}, "[29]": {"system": "Human immunodeficiency virus 1", "experiment": "Ratio of EC50 for amprenavir to compound against HIV1 NL4-3 harboring L10F mutation in protease encoding region infected in human […] cells", "format": "functional"}, "[30]": {"system": "Human immunodeficiency virus 1", "experiment": "Antiviral activity against HIV1 NL4-3 harboring G48V mutation in protease encoding region infected in human […] cells assessed as inhibition of p24 Gag protein production by ELISA", "format": "functional, organism-based", "conditions": "Human immunodeficiency virus 1, NL4-3", "in_short": "as §1"}, "[31]": {"system": "Human immunodeficiency virus 1", "experiment": "Ratio of EC50 for ritonavir to compound against HIV1 NL4-3 harboring L33F mutation in protease encoding region infected in human […] cells", "format": "functional"}, "[32]": {"system": "Human immunodeficiency virus 1", "experiment": "Ratio of EC50 for HIV1 NL4-3 harboring V82I mutation in protease encoding region infected in human […] cells to EC50 for HIV1 NL4-3 infected in human MT4 cells", "format": "functional"}, "[33]": {"system": "Human immunodeficiency virus 1", "experiment": "Antiviral activity against HIV1 NL4-3 harboring L10F mutation in protease encoding region infected in human […] cells assessed as inhibition of p24 Gag protein production by ELISA", "format": "functional, organism-based", "conditions": "Human immunodeficiency virus 1, NL4-3", "in_short": "as §1"}},
  "note": "pEC50: −log10 of the molar value.",
  "data": [
    {"smiles": "COc1ccc(S(=O)(=O)N(C[C@@H]2CCC(=O)N2)C[C@@H](O)[C@H](Cc2ccccc2)NC(=O)O[C@@H]2C[C@@H]3CCO[C@@H]3C2)cc1", "values": [
      {"measurement": "pEC50", "setting": "[1]", "result": 7.49},
      {"measurement": "pEC50", "setting": "[2]", "result": 7.55},
      {"measurement": "pEC50", "setting": "[3]", "result": 6.22},
      {"measurement": "Ratio EC50", "setting": "[4]", "result": 1.2},
      {"measurement": "pEC50", "setting": "[5]", "result": 7.70},
      {"measurement": "pEC50", "setting": "[6]", "result": 7.14},
      {"measurement": "Ratio EC50", "setting": "[7]", "result": 2.1},
      {"measurement": "pEC50", "setting": "[8]", "result": 7.01},
      {"measurement": "Ratio EC50", "setting": "[9]", "result": 1.3},
      {"measurement": "Ratio EC50", "setting": "[10]", "result": 1},
      {"measurement": "pEC50", "setting": "[11]", "result": 7.82},
      {"measurement": "Ratio EC50", "setting": "[12]", "result": 1.2},
      {"measurement": "pEC50", "setting": "[13]", "result": 7.82},
      {"measurement": "Ratio EC50", "setting": "[14]", "result": 1},
      {"measurement": "Ratio EC50", "setting": "[15]", "result": 0.7},
      {"measurement": "Ratio EC50", "setting": "[16]", "result": 1.7},
      {"measurement": "pEC50", "setting": "[17]", "result": 7.82},
      {"measurement": "Ratio EC50", "setting": "[18]", "result": 3.2},
      {"measurement": "pEC50", "setting": "[19]", "result": 7.48},
      {"measurement": "Ratio EC50", "setting": "[20]", "result": 1.6},
      {"measurement": "pEC50", "setting": "[21]", "result": 7.46},
      {"measurement": "pEC50", "setting": "[22]", "result": 6.37},
      {"measurement": "Ratio EC50", "setting": "[23]", "result": 1.5},
      {"measurement": "pEC50", "setting": "[24]", "result": 7.52},
      {"measurement": "Ratio EC50", "setting": "[25]", "result": 18.7},
      {"measurement": "pEC50", "setting": "[26]", "result": 7.43},
      {"measurement": "Ratio EC50", "setting": "[27]", "result": 1.3},
      {"measurement": "pEC50", "setting": "[28]", "result": 7.82},
      {"measurement": "Ratio EC50", "setting": "[29]", "result": 1.4},
      {"measurement": "pEC50", "setting": "[30]", "result": 7.40},
      {"measurement": "Ratio EC50", "setting": "[31]", "result": 1},
      {"measurement": "Ratio EC50", "setting": "[32]", "result": 1.5},
      {"measurement": "pEC50", "setting": "[33]", "result": 7.43}
    ]}
  ]
}
